We go through 6 molecules from ChEMBL document CHEMBL1142292, “Synthesis and biological activity of novel peptide mimetics as melanocortin receptor agonists” (Bioorg Med Chem Lett, 2008).

pEC50, pKi: −log10 of the molar value. Some results are limits rather than exact numbers.

Experiment [1] has as its target T1, Melanocyte-stimulating hormone receptor (Homo sapiens, UniProt Q01726). Description: Displacement of europium labeled NDP-alpha-MSH from human MC1 receptor expressed in HEK293 cells. The experiment is classed as cell-based. The procedure, abridged:
(§1)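 HEK293 cells stably transfected with each human receptor subtype; competing unlabeled ligands displace a constant concentration of europium-labeled NDP-α-MSH, read by time-resolved fluorometry; IC50 and Ki calculated.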

Experiment [2] deals with T2, Melanocortin receptor 3 (Homo sapiens, UniProt P41968). Put plainly: Displacement of europium labeled NDP-alpha-MSH from human MC3 receptor expressed in HEK293 cells. The class given is cell-based. The essentials: as §1
Experiment [3] deals with T3, Melanocortin receptor 4 (Homo sapiens, UniProt P32245). Description: Displacement of europium labeled NDP-alpha-MSH from human MC4 receptor expressed in HEK293 cells. The experiment is classed as cell-based. The essentials:
as §1

The target of experiment [4] is T1, Melanocyte-stimulating hormone receptor. Description: Agonist activity at human MC1 receptor expressed in HEK293 cells. The class given is functional, cell-based. The essentials:
(§2)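 HEK293 cells stably transfected with the receptor subtype and a CRE-luciferase reporter; cells assayed in 96-well format for luciferase activity. Response expressed as percent of maximal activity (Emax) of NDP-MSH (MT-I) reference agonist.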

In experiment [5] the target is T2, Melanocortin receptor 3. Put plainly: Agonist activity at human MC3 receptor expressed in HEK293 cells. The experiment is classed as functional, cell-based. The procedure, abridged:
as §2

The target in experiment [6] is T3, Melanocortin receptor 4. Put plainly: Agonist activity at human MC4 receptor expressed in HEK293 cells. The experiment is classed as functional, cell-based. The essentials: as §2

T3 sequence (P32245 whole entry): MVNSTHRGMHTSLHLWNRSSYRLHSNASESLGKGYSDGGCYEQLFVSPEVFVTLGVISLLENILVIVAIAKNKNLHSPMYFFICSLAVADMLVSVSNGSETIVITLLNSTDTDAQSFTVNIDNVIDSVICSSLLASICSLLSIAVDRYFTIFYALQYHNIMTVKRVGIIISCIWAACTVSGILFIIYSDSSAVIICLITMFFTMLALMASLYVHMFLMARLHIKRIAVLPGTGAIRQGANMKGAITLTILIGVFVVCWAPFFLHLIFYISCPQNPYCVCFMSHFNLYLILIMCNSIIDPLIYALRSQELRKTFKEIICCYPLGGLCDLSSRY
T1 sequence (Q01726 whole entry): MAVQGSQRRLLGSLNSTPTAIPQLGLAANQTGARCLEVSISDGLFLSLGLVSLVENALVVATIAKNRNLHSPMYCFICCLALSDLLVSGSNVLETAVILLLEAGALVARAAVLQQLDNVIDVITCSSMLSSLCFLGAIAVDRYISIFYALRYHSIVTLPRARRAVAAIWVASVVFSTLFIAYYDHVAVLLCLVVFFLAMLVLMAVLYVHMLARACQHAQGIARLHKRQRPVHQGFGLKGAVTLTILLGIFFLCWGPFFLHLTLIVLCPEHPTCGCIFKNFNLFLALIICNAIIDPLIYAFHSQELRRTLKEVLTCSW
T2 sequence (P41968 whole entry): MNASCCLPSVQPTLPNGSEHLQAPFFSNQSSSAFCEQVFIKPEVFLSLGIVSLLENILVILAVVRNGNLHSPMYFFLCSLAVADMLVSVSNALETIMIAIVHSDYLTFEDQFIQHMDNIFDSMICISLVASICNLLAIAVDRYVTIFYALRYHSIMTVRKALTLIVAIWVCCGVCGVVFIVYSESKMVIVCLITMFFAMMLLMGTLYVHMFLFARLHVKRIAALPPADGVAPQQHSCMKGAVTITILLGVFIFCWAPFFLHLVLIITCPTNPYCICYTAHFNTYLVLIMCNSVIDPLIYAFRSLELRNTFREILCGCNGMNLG

As for `NC(N)=NCCC[C@@H](CN1CCCCC1)NC(=O)[C@H](N)Cc1ccc(F)cc1`, the pKi (in experiment [1]; on Melanocortin receptor 3 [2]; at Melanocortin receptor 4 [3]) was under 4.00 throughout. The pEC50 was under 4.30 in experiment [4], under 4.00 on Melanocortin receptor 3 [5] and under 4.00 at Melanocortin receptor 4 [6].

As for `N=C(N)NCCC[C@H](CC1CCCCC1)NC(=O)[C@H](N)Cc1ccc(F)cc1`, the pKi at Melanocortin receptor 3 [2] is 5.04; at Melanocortin receptor 4 [3] it was 5.17. Also, the values for the pEC50 (in experiment [4]; on Melanocortin receptor 3 [5]; on Melanocortin receptor 4 [6]) were under 4.60, under 4.82 and under 4.30, respectively.

Take `N[C@H](Cc1ccc(Cl)cc1)C(=O)N1CCC(Cn2cncn2)(C2CCCCC2)CC1`: the results for the negative logarithm of the Ki (pKi) (in experiment [1]; on Melanocortin receptor 3 [2]; at Melanocortin receptor 4 [3]) were under 5.00, 5.64 and 7.64, respectively. Further, the results for the pEC50 (in experiment [4]; at Melanocortin receptor 3 [5]; at Melanocortin receptor 4 [6]) were 5.70, 6.64 and 7.80, respectively.

As for `N[C@H](Cc1ccc(F)cc1)C(=O)NCCC(Cn1cncn1)C1CCCCC1` (some centres undefined), the figures for the pKi (in experiment [1]; at Melanocortin receptor 3 [2]; at Melanocortin receptor 4 [3]) were under 4.60, 5.35 and under 4.30, respectively. Moreover, the negative-log EC50 (pEC50) is under 4.60 in experiment [4], under 4.30 at Melanocortin receptor 3 [5] and under 4.60 on Melanocortin receptor 4 [6].

As to `N=C(N)NCCC[C@H](NC(=O)[C@H](N)Cc1ccc(F)cc1)C(=O)N1CCCCC1`, the pKi is under 4.00 in experiment [1], under 4.00 at Melanocortin receptor 3 [2] and under 4.60 on Melanocortin receptor 4 [3]. Moreover, the pEC50 in experiment [4] is under 4.30; at Melanocortin receptor 3 [5], under 4.60; on Melanocortin receptor 4 [6] it was under 4.30.

Consider `NC(N)=NCCC[C@H](Cc1ccccc1)NC(=O)[C@H](N)Cc1ccc(F)cc1`, for which the negative logarithm of the Ki (pKi) in experiment [1] is under 4.60; at Melanocortin receptor 3 [2], 5.46; on Melanocortin receptor 4 [3], 5.38. Also, the pEC50 at Melanocortin receptor 3 [5] and at Melanocortin receptor 4 [6] was under 4.00 each time.

One may read the pKi as the Ki on a negative log10 scale, so that one unit is a factor of ten. One may read the pEC50 as the EC50 on a negative log10 scale, so that one unit is a factor of ten. High values mean a small EC50, low ones a large EC50.
